Only some compounds are listed: those with a hit (about 2.5% of all), similar ones and a draw of the others.
IMP-1 inh: blocks Pseudomonas aeruginosa IMP-1 metallo-beta-lactamase | purified IMP-1, nitrocefin hydrolysis, epi-absorbance fluorescence | inhibition, % at 5.6 µM | 0.45% of 290,000 active;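 active means inhibition above the mean plus 3 SD of all compounds in the same screening run, cut at about 4.5% in these data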;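 further: 0% = IMP-1 with DMSO and 100% = DMSO wells lacking enzyme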
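Test system: recombinant IMP-1 enzyme, purified / Medium: HEPES buffer pH 7.1 with ZnSO4 and Brij 35 / Doses: single dose, 5.6 µM / Times: 25 °C, 15 min preincubation, 25 min reaction / Detection: Epi-absorbance via hydrolysed-nitrocefin quenching of white-plate fluorescence, 480/530 nm, EDTA stop / Evaluation: percent inhibition from optical density relative to buffer-blank wells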
VIM-2 inh: inhibitors of Pseudomonas aeruginosa VIM-2 metallo-beta-lactamase; purified VIM-2, nitrocefin hydrolysis, epi-absorbance fluorescence; inhibition, % at 5.6 µM; 0.89% of 290,000 active;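 active means inhibition above the mean of all tested compounds plus 3 SD, cutoff set per screening run, cut at about 7.5% in these data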;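 further: red hydrolysis product quenches plate fluorescence so inhibitors raise well fluorescence; 0% = enzyme with DMSO and 100% = DMSO without enzyme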
HTR2A ag: mouse HTR2A agonism via beta-arrestin recruitment. P35363. CHO-K1 mHTR2A beta-arrestin complementation, luminescence; percent of 30 µM serotonin response. activation, % at 7.6 µM. 0.66% of 360,000 active. AID 624169;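 active means activation above a run cutoff, the mean activation of all tested compounds plus 3 SD, cut at about 14% in these data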;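 further: 0% = plate median of compound wells and 100% = 30 µM serotonin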
dFosB act-1: mouse delta FosB homodimer activation | purified delta FosB, TAMRA-CDK5 oligo fluorescence polarization; percent of positive-control signal above neutral wells | AID 493131 | activation, % at 25 µM | 0.99% of 340,000 active;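 active means mean activation above about 17%, with every replicate also reaching it, limit read from the data, passing the limit was not always enough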
Target sequence (P13346 whole entry, looked up): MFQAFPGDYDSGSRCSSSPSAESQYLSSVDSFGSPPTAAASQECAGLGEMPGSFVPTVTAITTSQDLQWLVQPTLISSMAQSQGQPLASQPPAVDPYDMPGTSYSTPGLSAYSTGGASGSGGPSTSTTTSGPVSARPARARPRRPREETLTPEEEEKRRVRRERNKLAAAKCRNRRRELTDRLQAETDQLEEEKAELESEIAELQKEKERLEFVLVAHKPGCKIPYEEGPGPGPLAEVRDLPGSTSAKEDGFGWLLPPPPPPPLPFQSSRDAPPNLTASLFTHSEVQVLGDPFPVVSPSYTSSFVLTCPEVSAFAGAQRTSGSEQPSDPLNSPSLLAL
dFosB act-2: delta FosB (mouse) homodimer activation. shares compounds with dFosB act-1. purified delta FosB, TAMRA-CDK5 oligo fluorescence polarization; normalised: neutral wells 0, positive control 100. activation, % at 24.9 µM. 2,400 tested, under 10 active. AID 588690;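 active means highest replicate activation at or above 34% and every replicate reaching that threshold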;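 further: higher polarization means more probe DNA bound by delta FosB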
* marks the source's active call; other numbers are inactive results; ? = inconclusive; nt = no result shown.

SMILES	IMP-1 inh	VIM-2 inh	HTR2A ag	dFosB act-1	dFosB act-2
CN(CC(=O)Nc1ccc(Cl)c(C(F)(F)F)c1)C(=O)c1cc(=O)c2ccccc2o1	nt	nt	-10.0	33.4*	0.2
COc1cccc(-c2ccc(NC(=O)C3CCCN(CCCn4nc(C)cc4C)C3)cc2)c1 (stereo not drawn)	-1.3	-0.2	-7.3	26.9*	6.4
CCc1ccc(NC(=O)c2cnc(N3CCN(c4ccccn4)CC3)c3ccccc23)cc1	-0.8	-0.3	-2.1	-5.0	nt
C=CCN(C(=O)COc1ccccc1)c1nnc(-c2ccncc2)s1	0.4	-1.4	0.4	22.4*	1.3
O=C(CSC1CC(=O)N(c2ccc(C(=O)O)cc2)C1=O)Nc1ccc(Cl)cc1 (stereo not drawn)	-2.5	0.3	-1.7	0.9	nt
O=C(Nc1c(-c2ccccc2)nc2ncccn12)c1cc2ccccc2oc1=O	-1.7	-1.1	9.8	38.3*	1.0
Cc1ccc(S(=O)(=O)N2CCOCC2)cc1NC(=O)Cn1c(=O)ccn(Cc2ccccc2)c1=O	nt	nt	-1.6	-8.2	nt
CC(C)C[C@H]1CN([C@@H](CC(C)C)CN2CCCC2CN2C(=S)NC[C@@H]2Cc2ccc(O)cc2)C(=S)N1CCc1ccccc1 (stereo partly drawn)	nt	nt	0.3	25.1*	2.9
Cc1ccc(CNC(=O)c2cc3c(C)nc4ccccc4c3o2)cc1	-2.5	-1.6	-4.1	7.7	nt
C/C(=N\NC(=O)c1c(Cl)c(C)nn1C)c1ccc(NC(=O)COc2ccc(Cl)cc2C)cc1	-3.4	-1.7	-2.8	33.3*	2.1
O=C(CNc1ccc2ccccc2c1)N/N=C/c1ccc([N+](=O)[O-])o1	-6.0	4.7	4.1	31.0*	4.0
COc1cc2c(cc1OC)C(CNC(=O)C=Cc1cc(OC)c(OC)c(OC)c1)C2 (stereo not drawn)	nt	nt	-0.8	nt	nt
Cc1cccc(NC(=S)N/N=C/c2ccc(Cl)c([N+](=O)[O-])c2)c1	-3.1	-4.0	-1.0	20.1*	-1.9
N#Cc1ccc(/C=C\c2nccc3c2[nH]c2ccccc23)cc1	-0.8	-2.3	-2.7	?	nt
O=C(NCc1ccco1)c1ccc2c(=O)n(-c3ccccc3)c(=S)[nH]c2c1	-1.8	1.5	-4.6	35.3*	5.9
CCOc1ccc(/C=N/n2c(C3CCCCC3)n[nH]c2=S)cc1	-1.3	-3.3	2.7	-12.5	nt
CCCNc1c(NC(=O)c2ccc3c(c2)OCO3)c(=O)oc2ccccc12	-3.8	-0.1	1.1	0.7	nt
C/C(=N\NC(=O)c1c(Cl)c(C)nn1C)c1cccc(NC(=O)COc2ccccc2)c1	-4.7	-5.2	-3.0	28.5*	-1.7
Cc1noc(COc2ccccc2OCC(N)=O)n1	nt	nt	4.3	nt	nt
CN(C)CCCN(C(=O)c1ccc(C(=O)c2ccccc2)cc1)c1nc2ccc(F)cc2s1	1.2	1.5	-8.8	30.0*	-0.3
O=C1NC(=O)/C(=C\c2ccc(OCc3cccc([N+](=O)[O-])c3)cc2)N1	-2.4	-1.4	-3.4	31.5*	7.6
CN(C(=O)COC(=O)c1c2c(nc3ccccc13)/C(=C/c1cccc([N+](=O)[O-])c1)CCC2)C1CCS(=O)(=O)C1 (stereo not drawn)	0.3	-4.3	-1.9	17.2*	-1.9
O=C1NC(=O)/C(=C\c2ccccc2OCc2ccc([N+](=O)[O-])cc2)N1	-2.0	-2.3	-7.6	14.8	nt
COc1cc(/C=N\NC(=O)c2ccc(Cn3nc([N+](=O)[O-])c(Cl)c3C)o2)ccc1O	-4.4	-5.4	1.7	-6.4	nt
Cn1nc(C(=O)Nc2cccc(Cl)c2)cc1C(=O)Nc1cccc(Cl)c1	-1.4	0.0	-2.4	33.2*	2.4
SMILES	IMP-1 inh	VIM-2 inh	HTR2A ag	dFosB act-1	dFosB act-2
NC(=O)c1ccc(NC(=O)CSC2=Nc3ccccc3C3CC=NN23)cc1 (stereo not drawn)	-2.5	-0.5	2.2	24.9*	-1.7
COc1ccc(CN2C[C@@H](CO)O[C@@H](n3cnc4c(N5CCN(CCO)CC5)ncnc43)C2)cc1	nt	nt	-0.6	nt	nt
CC1=C(C(N)=O)C(c2cccnc2)n2nc(SCc3ccccc3Cl)nc2N1 (stereo not drawn)	-2.4	0.3	0.8	101.1*	4.5
N#CCOc1ccccc1CNC[C@H]1O[C@@H](n2cnc3c(=O)[nH]c(N)nc32)[C@H](O)[C@@H]1O	nt	nt	-1.9	nt	nt
COc1ccc(-c2cc(C(=O)N3CCN(c4ccccc4)CC3)no2)cc1	-0.6	-2.3	4.4	-3.1	nt
O=C(Nc1cccc(-c2cn3ccccc3n2)c1)c1cc2ccccc2oc1=O	-2.6	1.1	2.8	60.9*	3.1
